Published values collected from several papers.
Protocols differ between the studies behind these lines.
Target: Protein kinase C epsilon type (PRKCE, Homo sapiens, UniProt Q02156)

For `O=C1NC(=O)c2cc(Nc3ccc(F)cc3)c(Nc3ccc(F)cc3)cc21`, the remaining signal was 97.8% (cell-free assay; 0.5 µM).
`C=CC(=O)Nc1cc(Nc2nccc(Nc3cc(Cl)c(F)cc3C(C)(C)O)n2)c(OC)cc1N1CC[C@@H](N(C)C)C1` has an inhibition of 2% (enzyme activity, inhibitor; 1 µM).
`Cn1cncc1C1=CN(c2ncnc3[nH]cnc23)CCS1` gave an inhibition of 92.7% (enzyme activity, inhibitor, radiometric; 2 µM).
The activity vs control of `Cc1ccc(C(=O)NCc2ccsc2)cc1C#Cc1cn(C(C)C)c2ncnc(N)c12` is reported as 104% (enzyme activity, inhibitor; 1 µM).
The remaining signal of `Nc1ncnc2occ(-c3ccc(NC(=O)Nc4cc(C(F)(F)F)ccc4F)cc3)c12` is reported as 50% (cell-free assay; 20 µM).
For `O=C(Nc1nccs1)C(c1cc(F)ccc1O)N1Cc2ccccc2C1=O` (centres unmarked), the inhibition was 14% (enzyme activity, inhibitor; 1 µM).
The inhibition of `Cc1ccc(-n2nc(C(C)(C)C)cc2NC(=O)Nc2ccc(OCCN3CCOCC3)c3ccccc23)cc1` is reported as 16% (enzyme activity, inhibitor; 10 µM).
For `CC(C)(C)c1nc2c(s1)c1nc(N)ncc1c1ccc(NS(=O)(=O)c3c(F)cccc3F)c(F)c12`, the remaining activity was 133% (enzyme activity, inhibitor, radiometric; 1 µM).
The remaining binding of `Cc1nc(N2CC[C@@H](O)C2)ncc1-c1cc(C(F)(F)F)cc2[nH]ncc12` is reported as 88% (cell-free assay, competition with immobilised ligand; 1 µM).
The remaining activity of `O=C(Nc1cnn(-c2csc(C(=O)NC3COC3)c2)c1)Nc1ccccc1Cl` is reported as 102% (enzyme activity, inhibitor; 5 µM).
`Nc1cnc(N2CCc3cc(S(=O)(=O)Nc4c(F)cc(Cl)cc4F)cc(N4CCCC4=O)c32)nc1` has a remaining binding of 100% (cell-free assay, competition with immobilised ligand; 1 µM).
`Cc1cnc(NC2CCOCC2)nc1-n1cnc(C(=O)NC(CN)c2cc(F)cc(Cl)c2)c1` (centres unmarked) gave a remaining activity of 91% (enzyme activity, inhibitor, radiometric; 1 µM).
The remaining activity of `CCCOc1ccc(OC)c(F)c1C(=O)c1ccc(C(=O)N[C@@H]2CNC[C@H]2NC(=O)c2ccc3[nH]ncc3c2)cc1` is reported as 67% (enzyme activity, inhibitor; 10 µM).
With `Nc1c(C(=O)NCc2ccc(C(=O)NCCCC3CCCCC3)cc2)cnn1-c1ccccc1` the remaining binding was 100% (cell-free assay, competition with immobilised ligand; 0.1 µM).
For `Cc1cc(NC(=O)c2cccc3cc(-c4cccc5[nH]nc(N)c45)ccc23)ccc1F`, the activity vs control was 84% (enzyme activity, inhibitor; 0.1 µM).
`Cc1ccc(NC(=O)c2ccc(C)c(C(F)(F)F)c2)cc1C#Cc1nn(C2CCC(O)CC2)c2ncnc(N)c12` (centres unmarked) gave a remaining signal of 117% (cell-free assay; 10 µM).
For `COc1cc2ncnc(Nc3ccc(Oc4ccccc4)cc3C)c2cc1OC`, the inhibition was 0% (enzyme activity, inhibitor; 1 µM).
`CS(=O)(=O)Nc1cccc(-c2csc(NC(=O)CSc3nc4nccnc4c(=O)n3CCc3ccccc3)n2)c1` gave an inhibition of -9% (enzyme activity, inhibitor; 10 µM).
With `CN(C)CC#Cc1ccc(OCCCc2sc(N3CCc4cccc(C(=O)Nc5nc6ccccc6s5)c4C3)nc2C(=O)O)c(F)c1` the remaining binding was 100% (cell-free assay, competition with immobilised ligand; 1 µM).
For `Cc1ccc(Nc2nccc(N(C)c3ccc4c(C)n(C)nc4c3)n2)cc1S(N)(=O)=O`, the inhibition was 12% (enzyme activity, inhibitor; 10 µM).
`CN(C)c1ncnc(-c2ccc3nc(Nc4cc(CN5CCN(C(=O)CC(F)(F)F)CC5)ccn4)[nH]c3c2)c1Cl` has a remaining binding of 100% (cell-free assay, competition with immobilised ligand; 1 µM).
`N#CCCc1ccc2c(c1)-c1[nH]c3ccc([N+](=O)[O-])cc3c1CC(=O)N2` gave a remaining signal of 95.4% (cell-free assay; 0.5 µM).
`COc1ccc2c(c1)O[C@H](c1ccc(OC)c(OC)c1)C[C@@H]2NC(=O)C1(c2ccc3c(c2)OC(F)(F)O3)CC1` has a remaining binding of 90% (cell-free assay, competition with immobilised ligand; 1 µM).
`CNC(=O)c1cc(Oc2ccc(NC(=O)Nc3ccc(Cl)c(C(F)(F)F)c3)cc2)ccn1` has a remaining signal of 96.4% (cell-free assay; 0.5 µM).
With `CNCc1ccccc1-c1csc([C@H](C)Nc2nc(C)nc3cc(OC)c(OC)cc23)c1` the remaining binding was 78% (cell-free assay, competition with immobilised ligand; 1 µM).
For `CCN(CC)c1ccc(C2=NNC(=O)CC2C)cc1[N+](=O)[O-]` (centres unmarked), the remaining activity was 95% (enzyme activity, inhibitor; 10 µM).
